Sampled rows, rich in hits. Any-hit rate of the full collection: about 2.1%.
Thrombin inh – inhibitors of human thrombin; inhibition, % at 5 µM; 0.26% of 220,000 active; alpha-thrombin, Boc-VPR-AMC fluorogenic substrate cleavage; P00734;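 active means inhibition at or above 40%; inactive means inhibition below 40%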
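Material: human alpha-thrombin protein. Incubation: reaction at ambient temperature. Technique: fluorescence of released AMC, ex 355 nm, em 460 nm. Control set: no-compound enzyme wells and no-enzyme blanks. Also added: Boc-VPR-AMC substrate, 15 µM final. Buffer or medium: pH 7.5 Tris (50 mM) with NaCl 150 mM, Tween 20 0.05%.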
EP2 mod – modulators of human EP2 prostaglandin E2 receptor. EP2-expressing cells, cAMP HTRF FRET, PGE2 co-stimulation. induction, % at 25 µM. 0.83% of 260,000 active;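 active means compounds whose cAMP rise, as percent of the full-agonist control response, exceeds 60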;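 further: rat C6 glioma line stably carrying human EP2 under a CMV promoter; the protocol text gives 20 µM as final concentration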
FXIIa inh 1536 – factor XIIa (human) inhibition; purified FXIIa, Boc-QGR-AMC fluorogenic substrate, 2 h; inhibition, % at 5 µM; 0.3% of 220,000 active; in the data active means inhibition above about 40%
Target sequence (P00748 20-372 limits assumed): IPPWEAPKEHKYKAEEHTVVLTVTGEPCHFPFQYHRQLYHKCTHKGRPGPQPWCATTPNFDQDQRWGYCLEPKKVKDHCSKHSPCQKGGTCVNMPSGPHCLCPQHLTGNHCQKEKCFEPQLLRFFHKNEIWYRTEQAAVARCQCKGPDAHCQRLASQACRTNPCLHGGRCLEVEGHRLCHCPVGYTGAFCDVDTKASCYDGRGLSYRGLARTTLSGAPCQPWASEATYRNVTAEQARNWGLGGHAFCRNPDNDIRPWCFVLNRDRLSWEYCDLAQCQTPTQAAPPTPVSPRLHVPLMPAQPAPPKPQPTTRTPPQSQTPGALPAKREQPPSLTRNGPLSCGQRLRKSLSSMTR
Target sequence (P00748 373-615 limits assumed): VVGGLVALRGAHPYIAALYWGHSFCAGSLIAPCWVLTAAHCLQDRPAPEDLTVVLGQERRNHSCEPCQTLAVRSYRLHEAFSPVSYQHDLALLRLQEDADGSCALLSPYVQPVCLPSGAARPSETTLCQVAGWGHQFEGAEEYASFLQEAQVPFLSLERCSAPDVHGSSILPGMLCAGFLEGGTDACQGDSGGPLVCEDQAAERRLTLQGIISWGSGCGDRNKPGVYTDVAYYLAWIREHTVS
FXIa inh – blocks human coagulation factor XIa protease activity | P03951 | purified FXIa, Boc-Glu-Ala-Arg-AMC fluorogenic substrate | inhibition, % at 5 µM | 0.14% of 220,000 active | AID 798;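 active means inhibition of at least 40%; inactive means inhibition below 40%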;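 further: fluorescence of freed AMC excited at 355 nm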
EP2 antag – EP2 receptor (human) inhibition. P43116. C6 glioma cells expressing human EP2, cAMP TR-FRET; cells stimulated with saturating PGE2. inhibition, % at 25 µM. 0.52% of 260,000 active;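 active means percent inhibition above 40 after rounding to a whole number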;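 further: rat C6 glioma host cells with rolipram phosphodiesterase inhibitor present; the protocol text gives 20 µM as final concentration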
KLK5 inh – inhibitors of human kallikrein 5; Q9Y337; recombinant hK5, fluorogenic AMC substrate cleavage; inhibition, % at 5 µM; 0.59% of 210,000 active; AID 873;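 active means inhibition of 40% or more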
Hits are given with their value; i = inactive; nt = not tested or not shown; ! = a repeat was not active.

SMILES	Thrombin inh	EP2 mod	FXIIa inh 1536	FXIa inh	EP2 antag	KLK5 inh
Cn1nc(C(=O)Nc2nc(-c3ccc(F)cc3)cs2)ccc1=O	i	i	i	105	i	61
Cc1ccc(C)c2[nH]c(=O)c(CN(Cc3nnnn3C3CCCCC3)CC3CCCO3)cc12 (stereo not given)	i	i	41	i	i	i
COc1ccc(NS(=O)(=O)c2ccc(NS(=O)(=O)c3ccc(C)cc3)cc2)nn1	i	i	i	i	i	64.6
Oc1ccc(O)cc1	nt	i	nt	nt	109.9!	nt
NS(=O)(=O)c1ccc(Oc2ccc(S(N)(=O)=O)cc2)cc1	nt	i	i	i	i	i
COc1ccc(-c2nnc(SCC(=O)NCc3ccc4c(c3)OCO4)o2)cc1	nt	i	nt	nt	i	nt
O=C(OCC(=O)N1N=C(c2ccc(Cl)cc2)CC1c1ccco1)c1ccccc1O (stereo not given)	i	i	i	i	i	i
Cc1nc(NC(=O)CSc2nnc3c4c5c(sc4nc(C4CC4)n23)CCCC5)sc1C	nt	i	nt	nt	i	nt
Cc1ccc(NC(=O)C(C)N2CCOCC2)c(C(=O)c2ccccc2)c1 (stereo not given)	i	i	i	i	i	43
COc1ccc(C(=O)N2CCSC2=S)cc1OC	i	i	i	i	i	i
CCn1c(SCC(=O)Nc2cc(C)cc(C)c2)nnc1-c1cccnc1	nt	i	nt	nt	i	nt
CCOC(=O)CSc1nc(C2CCCCC2)nc2ccccc12	nt	65.5	nt	nt	i	nt
O=c1[nH]c2ccc(S(=O)(=O)Nc3ccc(Cl)c(Cl)c3)cc2[nH]1	nt	i	nt	nt	i	nt
O[C@@H](c1cc(-c2ccccc2)nc2c1ccc1ccccc12)[C@@H]1CCCCN1	nt	i	nt	nt	84	nt
CCC(c1nnnn1C1CCCC1)N(Cc1ccco1)Cc1cc2cccc(C)c2[nH]c1=O (stereo not given)	nt	64	nt	nt	i	nt
N#CC1=C(N)C(C#N)(C#N)C(c2ccoc2)C2CN(Cc3ccccc3)CC=C12 (stereo not given)	nt	i	nt	nt	i	nt
Cc1cc2cc(C(c3nnnn3C3CCCC3)N3CCN(Cc4cccnc4)CC3)c(=O)[nH]c2cc1C (stereo not given)	nt	i	nt	nt	i	nt
CCOC(=O)c1sc2cc([N+](=O)[O-])cc(SCC(=O)OC)c2c1N	i	i	i	i	i	68
COc1ccc(N/C(=N\c2nc(C)cc(C)n2)NC(C)=O)cc1OC	50	i	i	i	i	i
O=C(COc1ccc(S(=O)(=O)N2CCCC2)cc1)Nc1ccccc1Cl	nt	i	nt	nt	i	nt
CCOC(=O)c1c(NC(=O)C2C3C=CC(C3)C2C(=O)O)sc2c1CCC(C)C2 (stereo not given)	i	i	i	i	i	i
O=C(O)[C@@H]1[C@H](C(=O)Nc2cccc3cccnc23)[C@@H]2CC[C@H]1O2	nt	i	nt	nt	58.3	nt
Cc1cccc(C)c1NC(=S)N(Cc1ccccc1)Cc1cccs1	i	63	i	i	i	i
Cc1ccc(C)c(NC(=O)CN(C)C(=O)CCN2C(=O)c3ccccc3C2=O)c1	i	i	46	i	i	53
CCC(=O)N1CCN(CCN=CC2=C(O)CC(C)(C)CC2=O)CC1	i	i	i	i	i	40
SMILES	Thrombin inh	EP2 mod	FXIIa inh 1536	FXIa inh	EP2 antag	KLK5 inh
CCOc1ccc(N2CC(C(=O)Nc3c(C)cccc3C)CC2=O)cc1 (stereo not given)	nt	i	nt	nt	i	nt
CCc1nn(CC(=O)N(C)CCc2ccccn2)c(=O)c2cc3sc(C)cc3n12	nt	i	nt	nt	nt	nt
c1ccc(-c2n[nH]c3c2CCC3)cc1	i	i	i	i	i	51
O=C(O)[C@@H](c1ccccc1)N1Cc2ccccc2C1=O	i	i	i	i	i	49
COC(=O)c1sccc1NC(=O)c1ccc(Cl)s1	i	i	i	i	i	i
O=C(Nc1ncnc2c1ncn2C1OC(COC(=O)c2ccccc2)C(F)C1O)c1ccccc1 (stereo not given)	i	i	i	i	i	i
CN(C)C(=O)CNc1n[nH]c(=S)[nH]c1=O	i	i	i	i	i	i
CCOC(=O)N1N=C(c2ccc(Cl)cc2)CC1(O)C(F)(F)F (stereo not given)	nt	i	nt	nt	i	nt
COc1ccc(-n2nnnc2SCC(=O)N2CCCCC2C)cc1 (stereo not given)	nt	i	nt	nt	i	nt
CCOc1ccc2[nH]c(=O)c(C(c3nnnn3C3CCCC3)N3CCc4ccccc43)cc2c1 (stereo not given)	nt	i	nt	nt	i	nt
CC1(C)C2CCC(C2)C1(C)NC(=O)CNCCN1CCCC1 (stereo not given)	nt	i	nt	nt	i	nt
Cc1cc2c(cc(C(=O)OC(C)C(=O)NC3CCCC3)n2C)s1 (stereo not given)	nt	i	nt	nt	i	nt
O=C(c1cc2nc(-c3ccco3)cc(C(F)(F)F)n2n1)N1CCCc2ccccc21	i	i	i	i	i	i
Cc1cccc(-c2nnc3n2N=C(c2ccc(Br)cc2)CS3)c1	nt	nt	nt	nt	i	nt
Cc1ccc(-n2c(SCC(=O)NC(C)(C)C)nnc2-c2ccncc2)cc1C	nt	i	nt	nt	i	nt
O=C(N[C@H](C(=O)O)c1ccccc1)C1CCC(Cn2nnc3ccccc3c2=O)CC1 (stereo not given in full)	i	i	43	i	i	i
CCc1nn(CC(=O)N2CCCC2)c(=O)c2cc3sc(C)cc3n12	nt	i	nt	nt	nt	nt
Cc1cc(C)c2nc(SCC(=O)Nc3ccccc3)c(C#N)cc2c1	nt	i	nt	nt	i	nt
Cc1ncccc1-c1cc2cccnc2n1CCC(=O)N1CCCCCC1	nt	i	nt	nt	i	nt
CCCC(c1nnnn1C1CCCCC1)N(Cc1ccco1)Cc1cc2cc(C)c(C)cc2[nH]c1=O (stereo not given)	nt	72	nt	nt	i	nt
COc1ccc(Nc2cnn(-c3nc4ccccc4s3)c(=O)c2Cl)cc1	i	i	i	i	61	i
CN(C)c1cccc(C(=O)n2cc(C(=O)c3cc(F)ccc3O)cn2)c1	i	i	41	i	i	i
N#CC(c1ccccc1)c1ccc(C(=O)c2ccc(F)cc2)cc1 (stereo not given)	i	62	i	i	i	i
O=[N+]([O-])c1nn(-c2cccc(Cl)c2)n(O)c1=NCc1cccnc1	i	i	i	i	i	75
Cc1ccc(C2=NOC(=O)/C2=C\C=C\c2ccccc2)cc1	i	i	i	i	98	i
SMILES	Thrombin inh	EP2 mod	FXIIa inh 1536	FXIa inh	EP2 antag	KLK5 inh
c1ccc(SC(Sc2ccccc2)c2ccc3c(c2)OCO3)cc1	nt	i	nt	nt	41	nt
CC(C)n1c(=O)[nH]c2c(C(N)=O)nc(-c3ccc(Cl)cc3)nc21	nt	i	nt	nt	i	nt
O=c1[nH]c2cc3c(cc2cc1C(c1nnnn1C1CCCC1)N1CCCCCC1)OCCO3 (stereo not given)	nt	80.8	nt	nt	i	nt
COc1ccccc1CN(Cc1cc2cccc(C)c2[nH]c1=O)C(c1nnnn1C(C)(C)C)C(C)C (stereo not given)	nt	88	nt	nt	i	nt
C(=Nc1ccc2c(c1)Cc1ccccc1-2)c1ccccn1	nt	i	nt	nt	i	nt
Cc1ccc(CNC(=O)Cn2ncc3c4oc(C)cc4n(C)c3c2=O)o1	nt	i	nt	nt	i	nt
Cc1ccc(CCNC(=O)C2CCC(=O)N2Cc2cccnc2)cc1 (stereo not given)	i	i	i	i	i	46.7
CCN(CC)c1ccc(NC(=O)c2cnn3c2NC(c2ccc(C)cc2)CC3C(F)F)cc1 (stereo not given)	nt	i	nt	nt	i	nt
Cc1ccccc1NC(=O)C(C#N)Cc1cccs1 (stereo not given)	nt	i	nt	nt	i	nt
COc1ccccc1C1CN(c2ccccc2)N=C1c1cccs1 (stereo not given)	i	68	i	i	i	i
CCNc1ccc(C(=O)OC(C(=O)NC(N)=O)C(C)C)cc1[N+](=O)[O-] (stereo not given)	i	i	i	i	i	54.0

Source: PubChem
